ChEMBL document CHEMBL4689842, “EUbOPEN Chemogenomics Library wave 1” (2021)

Tested on: Fibroblast
Assay: Multiplex assay against human fibroblast
Assay type: toxicity, cell-based
Procedure, shortened: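 Tubulin, mitochondrial-mass and membrane-permeability phenotypes are per cents of healthy-nucleus cells. Cells were gated by CellPathfinder machine learning into Hoechst high-intensity objects or normal cells, normal cells into healthy, pyknosed or fragmented nuclei, and pyknosed cells into mitotic or apoptotic. Before that, live cells stained at seeding with Hoechst33342, BioTracker Green Microtubule Cytoskeleton Dye, MitoTracker Red and Annexin V Alexa Fluor 680 were imaged on a CQ1 microscope at 37°C and 5% CO2 after compound addition.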

[1] = 12 h, 1 µM, compound concentration 1 uM, replicate 1
[2] = 12 h, 1 µM, compound concentration 1 uM, replicate 2
[3] = 12 h, 10 µM, compound concentration 10 uM, replicate 1
[4] = 12 h, 10 µM, compound concentration 10 uM, replicate 2
[5] = 24 h, 1 µM, compound concentration 1 uM, replicate 1
[6] = 24 h, 1 µM, compound concentration 1 uM, replicate 2
[7] = 24 h, 10 µM, compound concentration 10 uM, replicate 1
[8] = 24 h, 10 µM, compound concentration 10 uM, replicate 2
[9] = 48 h, 1 µM, compound concentration 1 uM, replicate 1
[10] = 48 h, 1 µM, compound concentration 1 uM, replicate 2
[11] = 48 h, 10 µM, compound concentration 10 uM, replicate 1
[12] = 48 h, 10 µM, compound concentration 10 uM, replicate 2

## Cc1ccc2nc(NCCN)c3ncc(C)n3c2c1.O=C(O)C(F)(F)F.O=C(O)C(F)(F)F
[1]
  Population Apoptotic (%): 78%
  Population Fragmented Nuclei (%): 28%
  Population Healthy Nuclei (%): 60%
  Population Hoechst High Intensity Objects (%): 11%
  Population Membrane Permeable-Phenotype (%): 5%
  Population Mitochondria Different-Phenotype (%): 1%
  Population Mitotic Cells (%): 21%
  Population Normal (%): 88%
  Population Tubulin-Different-Phenotype (%): 3%
  Total Cell Count: 243
[2]
  Population Apoptotic (%): 50%
  Population Fragmented Nuclei (%): 65%
  Population Healthy Nuclei (%): 23%
  Population Hoechst High Intensity Objects (%): 51%
  Population Membrane Permeable-Phenotype (%): 11%
  Population Mitochondria Different-Phenotype (%): 22%
  Population Mitotic Cells (%): 50%
  Population Normal (%): 48%
  Population Pyknosed Nuclei (%): 10%
  Population Tubulin-Different-Phenotype (%): 11%
  Total Cell Count: 78
[3]
  Population Apoptotic (%): 76%
  Population Fragmented Nuclei (%): 33%
  Population Healthy Nuclei (%): 52%
  Population Hoechst High Intensity Objects (%): 21%
  Population Membrane Permeable-Phenotype (%): 5%
  Population Mitochondria Different-Phenotype (%): 3%
  Population Mitotic Cells (%): 23%
  Population Normal (%): 78%
  Population Pyknosed Nuclei (%): 13%
  Population Tubulin-Different-Phenotype (%): 11%
  Total Cell Count: 309
[4]
  Population Apoptotic (%): 66%
  Population Fragmented Nuclei (%): 57%
  Population Healthy Nuclei (%): 26%
  Population Hoechst High Intensity Objects (%): 36%
  Population Membrane Permeable-Phenotype (%): 6%
  Population Mitochondria Different-Phenotype (%): 33%
  Population Mitotic Cells (%): 33%
  Population Normal (%): 63%
  Population Pyknosed Nuclei (%): 15%
  Population Tubulin-Different-Phenotype (%): 46%
  Total Cell Count: 90
[5]
  Population Apoptotic (%): 64%
  Population Fragmented Nuclei (%): 22%
  Population Healthy Nuclei (%): 59%
  Population Hoechst High Intensity Objects (%): 11%
  Population Membrane Permeable-Phenotype (%): 4%
  Population Mitochondria Different-Phenotype (%): 0%
  Population Mitotic Cells (%): 35%
  Population Normal (%): 88%
  Population Pyknosed Nuclei (%): 17%
  Population Tubulin-Different-Phenotype (%): 2%
  Total Cell Count: 253
[6]
  Population Apoptotic (%): 66%
  Population Fragmented Nuclei (%): 64%
  Population Healthy Nuclei (%): 27%
  Population Hoechst High Intensity Objects (%): 43%
  Population Membrane Permeable-Phenotype (%): 0%
  Population Mitochondria Different-Phenotype (%): 20%
  Population Mitotic Cells (%): 33%
  Population Normal (%): 56%
  Population Pyknosed Nuclei (%): 8%
  Population Tubulin-Different-Phenotype (%): 0%
  Total Cell Count: 65
[7]
  Population Apoptotic (%): 81%
  Population Fragmented Nuclei (%): 35%
  Population Healthy Nuclei (%): 50%
  Population Hoechst High Intensity Objects (%): 23%
  Population Membrane Permeable-Phenotype (%): 5%
  Population Mitochondria Different-Phenotype (%): 0%
  Population Mitotic Cells (%): 18%
  Population Normal (%): 76%
  Population Pyknosed Nuclei (%): 13%
  Population Tubulin-Different-Phenotype (%): 3%
  Total Cell Count: 370
[8]
  Population Apoptotic (%): 77%
  Population Fragmented Nuclei (%): 47%
  Population Healthy Nuclei (%): 35%
  Population Hoechst High Intensity Objects (%): 39%
  Population Membrane Permeable-Phenotype (%): 15%
  Population Mitochondria Different-Phenotype (%): 15%
  Population Mitotic Cells (%): 22%
  Population Normal (%): 60%
  Population Pyknosed Nuclei (%): 16%
  Population Tubulin-Different-Phenotype (%): 52%
  Total Cell Count: 88

## Cl.Oc1ccc2c3c1O[C@H]1c4[nH]c5c(c4C[C@@]4(O)[C@@H](C2)N(CC2CC2)CC[C@]314)C[C@@]1(O)[C@H]2Cc3ccc(O)c4c3[C@@]1(CCN2CC1CC1)[C@H]5O4
[1]
  Population Apoptotic (%): 71%
  Population Fragmented Nuclei (%): 27%
  Population Healthy Nuclei (%): 40%
  Population Hoechst High Intensity Objects (%): 15%
  Population Membrane Permeable-Phenotype (%): 20%
  Population Mitochondria Different-Phenotype (%): 11%
  Population Mitotic Cells (%): 28%
  Population Normal (%): 84%
  Population Pyknosed Nuclei (%): 32%
  Population Tubulin-Different-Phenotype (%): 31%
  Total Cell Count: 103
[2]
  Population Apoptotic (%): 42%
  Population Fragmented Nuclei (%): 3%
  Population Healthy Nuclei (%): 86%
  Population Hoechst High Intensity Objects (%): 9%
  Population Membrane Permeable-Phenotype (%): 10%
  Population Mitochondria Different-Phenotype (%): 19%
  Population Mitotic Cells (%): 57%
  Population Normal (%): 90%
  Population Pyknosed Nuclei (%): 10%
  Population Tubulin-Different-Phenotype (%): 17%
  Total Cell Count: 97
[3]
  Population Apoptotic (%): 69%
  Population Fragmented Nuclei (%): 23%
  Population Healthy Nuclei (%): 47%
  Population Hoechst High Intensity Objects (%): 8%
  Population Membrane Permeable-Phenotype (%): 25%
  Population Mitochondria Different-Phenotype (%): 5%
  Population Mitotic Cells (%): 30%
  Population Normal (%): 91%
  Population Pyknosed Nuclei (%): 28%
  Population Tubulin-Different-Phenotype (%): 41%
  Total Cell Count: 173
[4]
  Population Apoptotic (%): 93%
  Population Fragmented Nuclei (%): 12%
  Population Healthy Nuclei (%): 48%
  Population Hoechst High Intensity Objects (%): 7%
  Population Membrane Permeable-Phenotype (%): 52%
  Population Mitochondria Different-Phenotype (%): 26%
  Population Mitotic Cells (%): 6%
  Population Normal (%): 92%
  Population Pyknosed Nuclei (%): 38%
  Population Tubulin-Different-Phenotype (%): 89%
  Total Cell Count: 73
[5]
  Population Apoptotic (%): 66%
  Population Fragmented Nuclei (%): 19%
  Population Healthy Nuclei (%): 51%
  Population Hoechst High Intensity Objects (%): 14%
  Population Membrane Permeable-Phenotype (%): 27%
  Population Mitochondria Different-Phenotype (%): 2%
  Population Mitotic Cells (%): 33%
  Population Normal (%): 85%
  Population Pyknosed Nuclei (%): 29%
  Population Tubulin-Different-Phenotype (%): 43%
  Total Cell Count: 84
[6]
  Population Apoptotic (%): 25%
  Population Fragmented Nuclei (%): 3%
  Population Healthy Nuclei (%): 91%
  Population Hoechst High Intensity Objects (%): 4%
  Population Membrane Permeable-Phenotype (%): 10%
  Population Mitochondria Different-Phenotype (%): 13%
  Population Mitotic Cells (%): 75%
  Population Normal (%): 95%
  Population Pyknosed Nuclei (%): 4%
  Population Tubulin-Different-Phenotype (%): 18%
  Total Cell Count: 94
[7]
  Population Apoptotic (%): 65%
  Population Fragmented Nuclei (%): 18%
  Population Healthy Nuclei (%): 62%
  Population Hoechst High Intensity Objects (%): 15%
  Population Membrane Permeable-Phenotype (%): 25%
  Population Mitochondria Different-Phenotype (%): 3%
  Population Mitotic Cells (%): 34%
  Population Normal (%): 84%
  Population Pyknosed Nuclei (%): 19%
  Population Tubulin-Different-Phenotype (%): 27%
  Total Cell Count: 178
[8]
  Population Apoptotic (%): 76%
  Population Fragmented Nuclei (%): 13%
  Population Healthy Nuclei (%): 58%
  Population Hoechst High Intensity Objects (%): 13%
  Population Membrane Permeable-Phenotype (%): 48%
  Population Mitochondria Different-Phenotype (%): 33%
  Population Mitotic Cells (%): 23%
  Population Normal (%): 86%
  Population Pyknosed Nuclei (%): 28%
  Population Tubulin-Different-Phenotype (%): 77%
  Total Cell Count: 91
[9]
  Population Apoptotic (%): 60%
  Population Fragmented Nuclei (%): 26%
  Population Healthy Nuclei (%): 52%
  Population Hoechst High Intensity Objects (%): 16%
  Population Membrane Permeable-Phenotype (%): 32%
  Population Mitochondria Different-Phenotype (%): 5%
  Population Mitotic Cells (%): 40%
  Population Normal (%): 83%
  Population Pyknosed Nuclei (%): 21%
  Population Tubulin-Different-Phenotype (%): 43%
  Total Cell Count: 85
[10]
  Population Apoptotic (%): 75%
  Population Fragmented Nuclei (%): 16%
  Population Healthy Nuclei (%): 78%
  Population Hoechst High Intensity Objects (%): 7%
  Population Membrane Permeable-Phenotype (%): 18%
  Population Mitochondria Different-Phenotype (%): 0%
  Population Mitotic Cells (%): 25%
  Population Normal (%): 92%
  Population Pyknosed Nuclei (%): 4%
  Population Tubulin-Different-Phenotype (%): 26%
  Total Cell Count: 103
[11]
  Population Apoptotic (%): 61%
  Population Fragmented Nuclei (%): 31%
  Population Healthy Nuclei (%): 55%
  Population Hoechst High Intensity Objects (%): 18%
  Population Membrane Permeable-Phenotype (%): 30%
  Population Mitochondria Different-Phenotype (%): 6%
  Population Mitotic Cells (%): 38%
  Population Normal (%): 81%
  Population Pyknosed Nuclei (%): 12%
  Population Tubulin-Different-Phenotype (%): 34%
  Total Cell Count: 172
[12]
  Population Apoptotic (%): 66%
  Population Fragmented Nuclei (%): 29%
  Population Healthy Nuclei (%): 66%
  Population Hoechst High Intensity Objects (%): 10%
  Population Membrane Permeable-Phenotype (%): 14%
  Population Mitochondria Different-Phenotype (%): 1%
  Population Mitotic Cells (%): 33%
  Population Normal (%): 89%
  Population Pyknosed Nuclei (%): 3%
  Population Tubulin-Different-Phenotype (%): 41%
  Total Cell Count: 94
